Data taken from the array DNA melting data of Ke et al. (doi:10.1101/2024.01.08.574731).

Legend:
[1] = melting temperature; fluorescence melt of hairpins on a sequencing array, two-state fit, raised by 9.35 °C to match UV melts; conditions: sodium 0.088 M
Procedure, shortened: (§1)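 Bootstrapped two-state fits yielded melting temperature and folding enthalpy for library hairpins. Cy3 fluorescence, with annealed Cy3 and quencher oligos, was imaged on a sequenced MiSeq flow cell in 50 mM Na-HEPES pH 8.0, 25 mM NaCl in 2.5 °C steps up to 60 °C, and normalised to pre-quench Cy3 and to control constructs. Four replicates were combined by inverse variance, and fitted temperatures were raised by 9.35 °C to match UV melts.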

[2] = folding enthalpy; higher = less favourable; fluorescence melt of hairpins on a sequencing array, two-state fit; conditions: sodium 0.088 M
Procedure, shortened: as §1

Which results are given for GGAAACGAAAGTTGTCC ((((((....))).)))?
Tm [1]: 31.5 °C; folding enthalpy [2]: -18.2 kcal/mol

Which Tm [1] does the source give for GGAAACGGAAACGTTTCC (((((((....))))))) here?
The Tm was 64.8 °C.

And the folding enthalpy [2]?
The folding enthalpy was -45.5 kcal/mol.

Which Tm [1] does the source give for GGAAAGGGAAACCTCTCC (((.(((....))).))) here?
The Tm was 33 °C.

What about the folding enthalpy [2] of the same sequence?
Its folding enthalpy is -14.8 kcal/mol.

Which Tm [1] does the source give for GGAAAGGGAAACCTTCCC ((.((((....)))).)) here?
Its Tm is 33.3 °C.

What about the folding enthalpy [2] of the same sequence?
The folding enthalpy was -19.3 kcal/mol.

Which Tm [1] does the source give for GGAAAGGGAAACCTTTCC (((((((....))))))) here?
The Tm was 55.8 °C.

And the folding enthalpy [2]?
Its folding enthalpy is -41.9 kcal/mol.

For GGAAATGAAAATTTCC ((((((....)))))), which Tm [1] is on record?
The Tm was 48.8 °C.

What about the folding enthalpy [2] of the same sequence?
The folding enthalpy was -29.2 kcal/mol.

Which Tm [1] does the source give for GGAACACGAAAGTGGTCC (((.(((....))).))) here?
The Tm was 60.7 °C.

And the folding enthalpy [2]?
The folding enthalpy was -31.7 kcal/mol.

What does the source list for GGAACAGGAAACCGTTCC (((((.(....).)))))?
Tm [1]: 45.5 °C; folding enthalpy [2]: -31.7 kcal/mol

With GGAACAGGAAACTGTCCC ((.((((....)))).)) as the sequence, how does the Tm [1] read?
The Tm was 39.9 °C.

What about the folding enthalpy [2] of the same sequence?
The folding enthalpy was -23.1 kcal/mol.

What does the source list for GGAACAGGAAACTGTTTC (.(((((....))))).)?
Tm [1]: 44.4 °C; folding enthalpy [2]: -31.7 kcal/mol

With GGAACCACGAAAGTGTCC (((..(((....)))))) as the sequence, how does the Tm [1] read?
The Tm was 28.1 °C.

And the folding enthalpy [2]?
Its folding enthalpy is -11.2 kcal/mol.

For GGAACCCGAAAGGGATCC (((.(((....))).))), which Tm [1] is on record?
The Tm was 54.5 °C.

What about the folding enthalpy [2] of the same sequence?
The folding enthalpy was -28 kcal/mol.

Which results are given for GGAACCCGAAAGGGCTCC (((.(((....))).)))?
Tm [1]: 54.5 °C; folding enthalpy [2]: -32.4 kcal/mol

What does the source list for GGAACCGAAAGGTCCTCC ((((((....)))..)))?
Tm [1]: 50.2 °C; folding enthalpy [2]: -17.5 kcal/mol

For GGAACCGAAAGGTCTTCC ((((((....)))..))), which Tm [1] is on record?
The Tm was 38.7 °C.

And the folding enthalpy [2]?
The folding enthalpy was -20.3 kcal/mol.

What does the source list for GGAACCGAAAGGTTATCC ((((((....)))..)))?
Tm [1]: 35.9 °C; folding enthalpy [2]: -11.8 kcal/mol

With GGAACCGAAAGGTTGTCC ((((((....)))..))) as the sequence, how does the Tm [1] read?
Its Tm is 36.1 °C.

What about the folding enthalpy [2] of the same sequence?
Its folding enthalpy is -11.5 kcal/mol.

Which results are given for GGAACCGAAAGGTTTTCC ((((((....)))..)))?
Tm [1]: 35.6 °C; folding enthalpy [2]: -12.6 kcal/mol

What does the source list for GGAACCGCGAAAGCGTCC (((..(((....))))))?
Tm [1]: 26.3 °C; folding enthalpy [2]: -7.7 kcal/mol

For GGAACCGGAAACAGTTCC (((((.(....).))))), which Tm [1] is on record?
The Tm was 40 °C.

And the folding enthalpy [2]?
The folding enthalpy was -28.4 kcal/mol.

What does the source list for GGAACCGGAAACGGCTCC (((.(((....))).)))?
Tm [1]: 50 °C; folding enthalpy [2]: -28.5 kcal/mol

With GGAACGAAAGTTCC (((((....))))) as the sequence, how does the Tm [1] read?
The Tm was 64.3 °C.

And the folding enthalpy [2]?
The folding enthalpy was -33.3 kcal/mol.

Which results are given for GGAACGCGAAAGCGATCC (((.(((....))).)))?
Tm [1]: 59 °C; folding enthalpy [2]: -27.4 kcal/mol

Which results are given for GGAACGGGAAACCGTCCC ((.((((....)))).))?
Tm [1]: 48.2 °C; folding enthalpy [2]: -18.5 kcal/mol

For GGAACGTCGAAAGACTCC (((..(((....)))))), which Tm [1] is on record?
Its Tm is 32.1 °C.

What about the folding enthalpy [2] of the same sequence?
The folding enthalpy was -11.7 kcal/mol.

Which Tm [1] does the source give for GGAACTGGAAACAATTCC ((((.((....)).)))) here?
Its Tm is 28.4 °C.

And the folding enthalpy [2]?
Its folding enthalpy is -13.1 kcal/mol.

With GGAACTGGAAACAGTCCC ((.((((....)))).)) as the sequence, how does the Tm [1] read?
Its Tm is 40 °C.

And the folding enthalpy [2]?
The folding enthalpy was -25.4 kcal/mol.

What does the source list for GGAACTGGAAACGGTTCC (((((.(....).)))))?
Tm [1]: 51 °C; folding enthalpy [2]: -34.9 kcal/mol

For GGAAGACGAAAGTCGTCC (((.(((....))).))), which Tm [1] is on record?
The Tm was 56.2 °C.

And the folding enthalpy [2]?
The folding enthalpy was -18.9 kcal/mol.

For GGAAGAGGAAACCCTTCC (((((.(....).))))), which Tm [1] is on record?
The Tm was 37.8 °C.

And the folding enthalpy [2]?
The folding enthalpy was -30.7 kcal/mol.

What does the source list for GGAAGCCCGAAAGGGTCC (((..(((....))))))?
Tm [1]: 35.4 °C; folding enthalpy [2]: -10.8 kcal/mol

What does the source list for GGAAGCCGAAAGGCCTCC (((.(((....))).)))?
Tm [1]: 48.4 °C; folding enthalpy [2]: -20.2 kcal/mol

Which results are given for GGAAGCGAAAGCTATCC ((((((....))).)))?
Tm [1]: 40.9 °C; folding enthalpy [2]: -14.6 kcal/mol

With GGAAGCGAAAGCTCATCC ((((((....)))..))) as the sequence, how does the Tm [1] read?
Its Tm is 29 °C.

What about the folding enthalpy [2] of the same sequence?
Its folding enthalpy is -10 kcal/mol.

For GGAAGCGAAAGCTCTTCC ((((((....)))..))), which Tm [1] is on record?
Its Tm is 43 °C.

What about the folding enthalpy [2] of the same sequence?
Its folding enthalpy is -18.9 kcal/mol.

Which results are given for GGAAGCGAAAGCTGGTCC ((((((....)))..)))?
Tm [1]: 36 °C; folding enthalpy [2]: -11.6 kcal/mol

For GGAAGGGGAAACTCTTCC (((((.(....).))))), which Tm [1] is on record?
Its Tm is 46.3 °C.

What about the folding enthalpy [2] of the same sequence?
The folding enthalpy was -39.7 kcal/mol.

Which results are given for GGAAGTCCGAAAGGATCC (((..(((....))))))?
Tm [1]: 28.7 °C; folding enthalpy [2]: -11.9 kcal/mol

Which results are given for GGAAGTCGAAAGACGTCC (((.(((....))).)))?
Tm [1]: 52.2 °C; folding enthalpy [2]: -23.7 kcal/mol

For GGAAGTGGAAACACCTCC (((.(((....))).))), which Tm [1] is on record?
Its Tm is 36.6 °C.

What about the folding enthalpy [2] of the same sequence?
Its folding enthalpy is -23.5 kcal/mol.

What does the source list for GGAAGTGGAAACGCTTTC (.(((.(....).))).)?
Tm [1]: 31.4 °C; folding enthalpy [2]: -19.6 kcal/mol

What does the source list for GGAATACGAAAGTATCC (((.(((....))))))?
Tm [1]: 42.8 °C; folding enthalpy [2]: -17.9 kcal/mol

What does the source list for GGAATCGAAAGATTTCC ((((((....))).)))?
Tm [1]: 41.5 °C; folding enthalpy [2]: -27 kcal/mol

With GGAATCGAAAGATTTTCC ((((((....)))..))) as the sequence, how does the Tm [1] read?
Its Tm is 27.8 °C.

What about the folding enthalpy [2] of the same sequence?
The folding enthalpy was -17.7 kcal/mol.

With GGAATCGCGAAAGCGTCC (((..(((....)))))) as the sequence, how does the Tm [1] read?
The Tm was 29.2 °C.

And the folding enthalpy [2]?
The folding enthalpy was -8.44 kcal/mol.
